According to ChEMBL document CHEMBL2390869, “Evolution of novel tricyclic CRTh2 receptor antagonists from a (E)-2-cyano-3-(1H-indol-3-yl)acrylamide scaffold” (Bioorg Med Chem Lett, 2013):
Converted amounts (≈) assume the structure as drawn.

Tests used:
[1] = Solubility of the compound in buffer at pH 4; assay type: physicochemical
Method in brief: (§1)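 Solubility measured in buffered aqueous solution at pH 4 and pH 7, and in water, where the final pH of the aqueous solution was 4.6.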

[2] = Stability in simulated gastric fluid after 1hr by LC/MS analysis; assay type: physicochemical; settings: read-out: Stability
Method in brief: (§2)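 Compound incubated in simulated gastric fluid for 1 h or simulated intestinal fluid for 4 h. Unchanged parent recovered and measured by LC–MS, expressed as % parent.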

[3] = Metabolic stability in rat plasma assessed as compound remaining after 4 hrs; assay type: ADME, cell-free; settings: read-out: Stability
Method in brief: (§3)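 Compound incubated in rat and human plasma for up to 4 h. Unchanged parent quantified by LC–MS, reported as % parent remaining at 4 h plus elimination half-life.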

[4] = target: Prostaglandin E2 receptor EP2 subtype (Homo sapiens, UniProt P43116); test: Inhibition of PGE2 binding to human EP2 receptor
Cytochrome P450 3A4 = Cytochrome P450 3A4 (Homo sapiens, UniProt P08684); test: Inhibition of CYP3A4 (unknown origin); assay type: ADME
[5] = target: T1, Prostaglandin E2 receptor EP3 subtype (Homo sapiens, UniProt P43115); test: Antagonist activity at human EP3 receptor assessed as inhibition of PGE2-induced Ca2+ mobilization by FLIPR assay; assay type: functional
T1 sequence (P43115 whole entry): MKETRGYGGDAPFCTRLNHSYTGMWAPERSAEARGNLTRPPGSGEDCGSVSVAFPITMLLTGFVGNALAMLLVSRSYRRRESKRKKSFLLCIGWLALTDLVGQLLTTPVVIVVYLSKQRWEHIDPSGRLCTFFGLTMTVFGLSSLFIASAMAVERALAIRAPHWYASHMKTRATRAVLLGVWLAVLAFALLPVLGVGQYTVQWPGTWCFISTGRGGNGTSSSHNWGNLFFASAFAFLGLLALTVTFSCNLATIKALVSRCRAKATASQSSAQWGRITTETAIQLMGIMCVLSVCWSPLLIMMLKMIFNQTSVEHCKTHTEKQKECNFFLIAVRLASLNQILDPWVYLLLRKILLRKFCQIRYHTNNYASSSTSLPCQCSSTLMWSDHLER
Method in brief: (§4)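 Antagonism measured as inhibition of agonist-induced Ca2+ mobilization by FLIPR: PGE2 as agonist for human EP1 and EP3, U46619 as agonist for human TP. Values are IC50.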

[6] = AUC (0 to last) in Wistar rat at 10 mg/kg, po; assay type: ADME, organism-based; set-up: time 0 - last, dose 10 mg/kg, route oral; settings: plasma
Method in brief: (§5)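 Single doses given to three male Wistar rats per route: 10 mg/kg orally and 1 mg/kg intravenously, as a solution in 20% propyleneglycol/80% buffer. Plasma PK parameters were derived. CL, terminal T1/2 and Vss come from the intravenous arm. AUC0–last comes from the oral arm.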

[7] = Volume of distribution at steady state in Wistar rat at 10 mg/kg, po and 1 mg/kg, iv; assay type: ADME, organism-based; settings: in vivo, read-out: Vdss; method in brief: as §5
[8] = Terminal half life in Wistar rat at 10 mg/kg, po and 1 mg/kg, iv; assay type: ADME, organism-based; settings: in vivo, read-out: beta t1/2 (converted); method in brief: as §5
Cytochrome P450 2C9 = Cytochrome P450 2C9 (Homo sapiens, UniProt P11712); test: Inhibition of CYP2C9 (unknown origin); assay type: ADME
[9] = Oral bioavailability in Wistar rat at 10 mg/kg; assay type: ADME, organism-based; settings: in vivo; method in brief: as §5
[10] = Lipophilicity, log D of the compound at pH 7.4; assay type: physicochemical; settings: buffer
[11] = Cmax in Wistar rat at 10 mg/kg, po and 1 mg/kg, iv; assay type: ADME, organism-based; settings: in vivo; method in brief: as §5
[12] = Intrinsic clearance in rat hepatocytes measured per 10^6 cells; assay type: ADME, cell-based, Hepatocyte; settings: read-out: CLH
Method in brief: (§6)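 Intrinsic clearance determined in human and rat liver microsomes (per mg protein) and in rat hepatocytes (per 10⁶ cells).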

[13] = target: Prostaglandin E2 receptor EP4 subtype (Homo sapiens, UniProt P35408); test: Inhibition of PGE2 binding to human EP4 receptor
[14] = Metabolic stability in human plasma assessed as compound remaining after 4 hrs; assay type: ADME, cell-free; settings: read-out: Stability; method in brief: as §3
[15] = Intrinsic clearance in rat liver microsomes assessed per mg of protein; assay type: ADME, Microsome; settings: read-out: CLH; method in brief: as §6
[16] = target: T2, Prostaglandin D2 receptor 2 (Homo sapiens, UniProt Q9Y5Y4); test: Displacement of [3H]PGD2 from human CRTh2 receptor in presence of human serum albumin
T2 sequence (Q9Y5Y4 whole entry): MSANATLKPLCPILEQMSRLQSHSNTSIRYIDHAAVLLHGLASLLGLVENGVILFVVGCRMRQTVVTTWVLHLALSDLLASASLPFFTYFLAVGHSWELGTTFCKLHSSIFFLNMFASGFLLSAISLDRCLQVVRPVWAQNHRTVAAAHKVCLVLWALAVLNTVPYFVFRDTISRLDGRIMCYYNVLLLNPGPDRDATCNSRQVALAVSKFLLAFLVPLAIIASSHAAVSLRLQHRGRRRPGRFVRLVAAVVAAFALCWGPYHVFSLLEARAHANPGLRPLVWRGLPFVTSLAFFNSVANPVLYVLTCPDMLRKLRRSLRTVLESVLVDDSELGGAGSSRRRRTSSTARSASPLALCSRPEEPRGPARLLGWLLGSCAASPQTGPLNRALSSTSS
Method in brief: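 Human CRTh2 binding assay run with 0.5% human serum albumin added to the assay buffer to mimic binding to blood proteins. IC50 is reported as the mean of at least three experiments.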

[17] = Half life in rat plasma; assay type: ADME, cell-free; method in brief: as §3
Thromboxane A2 receptor = target: T3, Thromboxane A2 receptor (Homo sapiens, UniProt P21731); test: Antagonist activity at human TP2 receptor assessed as inhibition of U46619-induced Ca2+ mobilization by FLIPR assay; assay type: functional; method in brief: as §4
T3 sequence (P21731 whole entry): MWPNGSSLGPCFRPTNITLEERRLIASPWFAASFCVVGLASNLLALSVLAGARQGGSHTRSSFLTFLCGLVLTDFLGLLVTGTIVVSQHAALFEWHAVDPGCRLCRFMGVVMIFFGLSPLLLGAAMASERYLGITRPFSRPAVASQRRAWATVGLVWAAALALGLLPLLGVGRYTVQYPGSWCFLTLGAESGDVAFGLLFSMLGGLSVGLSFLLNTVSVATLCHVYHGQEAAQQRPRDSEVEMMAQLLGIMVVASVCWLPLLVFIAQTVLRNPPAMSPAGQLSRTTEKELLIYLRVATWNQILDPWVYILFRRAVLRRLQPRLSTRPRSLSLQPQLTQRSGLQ

[18] = Clearance in Wistar rat at 10 mg/kg, po and 1 mg/kg, iv; assay type: ADME, organism-based; settings: in vivo; method in brief: as §5
Cytochrome P450 2D6 = Cytochrome P450 2D6 (Homo sapiens, UniProt P10635); test: Inhibition of CYP2D6 (unknown origin); assay type: ADME
[19] = target: T2, Prostaglandin D2 receptor 2; test: Displacement of [3H]PGD2 from human CRTh2 receptor
Method in brief: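 Human CRTh2 binding assay run in assay buffer. IC50 reported as the mean of at least three experiments.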

[20] = Aqueous solubility of the compound in water at pH 4.6; assay type: physicochemical; method in brief: as §1
[21] = Solubility of the compound in buffer at pH 7; assay type: physicochemical; method in brief: as §1
[22] = target: T4, Prostaglandin E2 receptor EP1 subtype (Homo sapiens, UniProt P34995); test: Antagonist activity at human EP1 receptor assessed as inhibition of PGE2-induced Ca2+ mobilization by FLIPR assay; assay type: functional; method in brief: as §4
T4 sequence (P34995 whole entry): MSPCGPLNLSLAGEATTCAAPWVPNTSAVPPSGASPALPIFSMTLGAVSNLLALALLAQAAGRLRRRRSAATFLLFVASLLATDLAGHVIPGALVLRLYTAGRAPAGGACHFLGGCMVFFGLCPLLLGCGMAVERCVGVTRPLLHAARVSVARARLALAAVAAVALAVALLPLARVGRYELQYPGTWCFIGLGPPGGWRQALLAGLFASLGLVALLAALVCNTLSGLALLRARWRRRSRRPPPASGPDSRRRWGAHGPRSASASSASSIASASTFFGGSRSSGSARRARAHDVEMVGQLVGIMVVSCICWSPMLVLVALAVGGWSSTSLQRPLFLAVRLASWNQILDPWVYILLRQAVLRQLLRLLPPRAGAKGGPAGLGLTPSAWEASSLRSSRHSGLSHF

[23] = Intrinsic clearance in human liver microsomes assessed per mg of protein; assay type: ADME, Microsome; settings: read-out: CLH; method in brief: as §6
[24] = target: T5, Prostaglandin D2 receptor (Homo sapiens, UniProt Q13258); test: Inhibition of PGD2 binding to human DP1 receptor
T5 sequence (Q13258 whole entry): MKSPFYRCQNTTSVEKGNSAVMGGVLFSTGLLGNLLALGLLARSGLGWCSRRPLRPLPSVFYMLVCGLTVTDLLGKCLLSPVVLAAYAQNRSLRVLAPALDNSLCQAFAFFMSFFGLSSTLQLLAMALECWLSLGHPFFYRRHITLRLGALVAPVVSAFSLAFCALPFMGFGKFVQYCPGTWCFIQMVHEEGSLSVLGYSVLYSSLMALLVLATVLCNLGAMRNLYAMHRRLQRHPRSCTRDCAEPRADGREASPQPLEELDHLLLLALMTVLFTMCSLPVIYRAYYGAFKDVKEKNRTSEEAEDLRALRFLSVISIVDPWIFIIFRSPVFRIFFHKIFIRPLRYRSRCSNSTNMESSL

[25] = Half life in human plasma; assay type: ADME, cell-free; method in brief: as §3
[26] = Stability in simulated intestinal fluid after 4 hrs by LC/MS analysis; assay type: physicochemical; settings: read-out: Stability; method in brief: as §2

Sequence of Cytochrome P450 2C9 (P11712 whole entry): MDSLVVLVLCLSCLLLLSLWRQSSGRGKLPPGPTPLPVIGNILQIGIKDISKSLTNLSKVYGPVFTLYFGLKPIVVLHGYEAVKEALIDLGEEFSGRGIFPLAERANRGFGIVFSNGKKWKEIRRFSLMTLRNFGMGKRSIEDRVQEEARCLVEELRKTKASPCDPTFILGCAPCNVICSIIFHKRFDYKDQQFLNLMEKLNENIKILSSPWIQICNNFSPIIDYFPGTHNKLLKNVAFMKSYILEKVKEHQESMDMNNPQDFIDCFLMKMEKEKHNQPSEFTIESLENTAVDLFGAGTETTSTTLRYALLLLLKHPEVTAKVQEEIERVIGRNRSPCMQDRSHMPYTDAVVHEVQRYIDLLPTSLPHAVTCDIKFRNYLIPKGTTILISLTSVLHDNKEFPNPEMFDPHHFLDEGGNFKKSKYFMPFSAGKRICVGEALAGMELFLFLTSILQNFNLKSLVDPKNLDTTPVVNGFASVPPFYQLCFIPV
Sequence of Cytochrome P450 3A4 (P08684 whole entry): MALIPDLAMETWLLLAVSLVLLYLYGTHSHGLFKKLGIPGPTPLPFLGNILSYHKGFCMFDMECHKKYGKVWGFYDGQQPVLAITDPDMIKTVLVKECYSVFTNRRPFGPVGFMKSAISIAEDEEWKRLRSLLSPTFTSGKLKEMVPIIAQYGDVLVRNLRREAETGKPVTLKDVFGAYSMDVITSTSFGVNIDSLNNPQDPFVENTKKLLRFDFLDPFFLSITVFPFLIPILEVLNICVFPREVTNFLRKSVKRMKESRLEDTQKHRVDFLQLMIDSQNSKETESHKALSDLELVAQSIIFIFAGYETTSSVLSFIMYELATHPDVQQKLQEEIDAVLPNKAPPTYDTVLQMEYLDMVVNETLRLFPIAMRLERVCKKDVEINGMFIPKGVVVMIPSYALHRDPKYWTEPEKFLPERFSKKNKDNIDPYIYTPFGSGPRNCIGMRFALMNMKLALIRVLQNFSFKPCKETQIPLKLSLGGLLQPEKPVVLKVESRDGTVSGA
Sequence of Prostaglandin E2 receptor EP4 subtype (P35408 whole entry): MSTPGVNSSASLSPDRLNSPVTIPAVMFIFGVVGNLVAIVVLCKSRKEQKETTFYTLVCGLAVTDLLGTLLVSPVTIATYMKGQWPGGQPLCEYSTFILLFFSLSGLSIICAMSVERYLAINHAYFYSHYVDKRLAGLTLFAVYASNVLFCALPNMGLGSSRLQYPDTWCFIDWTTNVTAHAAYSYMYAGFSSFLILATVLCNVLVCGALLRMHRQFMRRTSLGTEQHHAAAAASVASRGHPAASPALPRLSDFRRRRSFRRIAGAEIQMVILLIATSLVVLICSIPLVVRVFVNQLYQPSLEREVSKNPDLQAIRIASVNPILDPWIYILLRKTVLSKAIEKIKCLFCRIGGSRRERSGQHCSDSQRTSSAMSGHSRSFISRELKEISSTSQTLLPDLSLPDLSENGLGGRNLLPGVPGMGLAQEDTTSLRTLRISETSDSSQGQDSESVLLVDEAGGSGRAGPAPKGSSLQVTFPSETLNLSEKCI
Sequence of Cytochrome P450 2D6 (P10635 whole entry): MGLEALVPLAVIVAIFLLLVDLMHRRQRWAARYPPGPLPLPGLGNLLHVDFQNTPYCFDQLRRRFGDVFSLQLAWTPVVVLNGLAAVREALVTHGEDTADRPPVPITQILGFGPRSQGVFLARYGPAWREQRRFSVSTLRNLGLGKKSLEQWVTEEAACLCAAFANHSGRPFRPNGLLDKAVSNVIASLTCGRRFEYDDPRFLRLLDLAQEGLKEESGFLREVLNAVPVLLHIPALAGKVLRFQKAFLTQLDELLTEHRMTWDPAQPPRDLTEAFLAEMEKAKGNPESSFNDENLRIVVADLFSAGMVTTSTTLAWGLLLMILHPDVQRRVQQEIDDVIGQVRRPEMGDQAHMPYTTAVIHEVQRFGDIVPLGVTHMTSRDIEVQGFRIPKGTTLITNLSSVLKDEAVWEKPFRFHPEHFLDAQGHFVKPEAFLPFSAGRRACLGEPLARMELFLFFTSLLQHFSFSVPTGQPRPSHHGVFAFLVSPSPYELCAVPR
Sequence of Prostaglandin E2 receptor EP2 subtype (P43116 whole entry): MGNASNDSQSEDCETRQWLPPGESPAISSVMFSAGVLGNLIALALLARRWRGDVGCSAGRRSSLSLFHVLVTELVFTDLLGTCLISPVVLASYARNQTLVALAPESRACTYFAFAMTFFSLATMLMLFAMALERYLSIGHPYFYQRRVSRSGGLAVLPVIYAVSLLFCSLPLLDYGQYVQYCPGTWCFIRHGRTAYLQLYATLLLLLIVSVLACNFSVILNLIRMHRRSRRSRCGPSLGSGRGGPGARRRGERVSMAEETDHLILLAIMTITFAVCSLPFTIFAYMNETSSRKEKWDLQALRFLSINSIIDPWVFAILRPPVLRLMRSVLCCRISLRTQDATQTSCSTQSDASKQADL

solubility [1]: 7 µg/mL (≈ 18.2 µM)
remaining at 1 h [2]: 93%
remaining at 4 h [3]: 90%
IC50 [4]: > 10 µM
IC50 (Cytochrome P450 3A4): > 10 µM
IC50 [5]: > 10 µM
AUC(0-t) [6]: 2200 ng·h/mL
Vd [7]: 0.7 L/kg
half-life [8]: 1 h
IC50 (Cytochrome P450 2C9): > 10 µM
bioavailability [9]: 18%
logD [10]: -0.4
Cmax [11]: 213 ng/mL
hepatocyte CLint [12]: 11 µL/min/1e6 cells
IC50 [13]: > 10 µM
remaining at 4 h [14]: 95%
microsomal CLint [15]: 32 µL/min/mg
IC50 [16]: 0.01 µM
half-life [17]: > 4 h
IC50 (Thromboxane A2 receptor): > 25 µM
clearance [18]: 14 mL/min/kg
IC50 (Cytochrome P450 2D6): > 10 µM
IC50 [19]: 0.014 µM
solubility [20]: 17 µg/mL (≈ 44.1 µM)
solubility [21]: 670 µg/mL (≈ 1740 µM)
IC50 [22]: > 10 µM
microsomal CLint [23]: 6 µL/min/mg
IC50 [24]: 8.2 µM
half-life [25]: > 4 h
remaining at 4 h [26]: 68%
Compound: N#C/C(=C\c1cn(CC(=O)O)c2ccccc12)C(=O)N1CCCc2ccccc21
